The target of data set [1] is T1, Indoleamine 2,3-dioxygenase 1 (Homo sapiens, UniProt P14902). The data set can be described thus: Inhibition of human IDO activity by spectrophotometry.
Target sequence in this assay (P14902 whole entry): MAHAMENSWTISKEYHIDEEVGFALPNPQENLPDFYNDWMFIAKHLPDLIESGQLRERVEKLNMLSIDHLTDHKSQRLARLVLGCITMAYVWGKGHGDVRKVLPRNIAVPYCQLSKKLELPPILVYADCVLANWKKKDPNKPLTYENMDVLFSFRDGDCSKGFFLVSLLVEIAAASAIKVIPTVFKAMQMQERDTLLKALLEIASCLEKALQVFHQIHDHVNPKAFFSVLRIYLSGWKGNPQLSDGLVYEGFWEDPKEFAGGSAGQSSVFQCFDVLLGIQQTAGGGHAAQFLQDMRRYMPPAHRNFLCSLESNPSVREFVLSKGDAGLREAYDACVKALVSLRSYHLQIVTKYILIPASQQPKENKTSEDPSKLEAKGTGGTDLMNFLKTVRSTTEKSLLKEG
For data set [2], the target named is Indoleamine 2,3-dioxygenase 1 (Mus musculus) (UniProt P28776). As to the kind of experiment: Inhibition of mouse IDO expressed in mouse P815B cells assessed as tryptophan degradation at 20 uM. Type of data set: cell-based. Put shortly: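 2×10^5 cells per well incubated overnight at 37 °C in HBSS with 80 μM L-Trp and 20 μM compound. Supernatant was acetonitrile-precipitated and analysed by HPLC for Trp (280 nm) and kynurenine (360 nm). Percent inhibition of Trp degradation and kynurenine production was calculated relative to maximal activity.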
Sequence of Indoleamine 2,3-dioxygenase 1 (Mus musculus) (P28776 whole entry, looked up): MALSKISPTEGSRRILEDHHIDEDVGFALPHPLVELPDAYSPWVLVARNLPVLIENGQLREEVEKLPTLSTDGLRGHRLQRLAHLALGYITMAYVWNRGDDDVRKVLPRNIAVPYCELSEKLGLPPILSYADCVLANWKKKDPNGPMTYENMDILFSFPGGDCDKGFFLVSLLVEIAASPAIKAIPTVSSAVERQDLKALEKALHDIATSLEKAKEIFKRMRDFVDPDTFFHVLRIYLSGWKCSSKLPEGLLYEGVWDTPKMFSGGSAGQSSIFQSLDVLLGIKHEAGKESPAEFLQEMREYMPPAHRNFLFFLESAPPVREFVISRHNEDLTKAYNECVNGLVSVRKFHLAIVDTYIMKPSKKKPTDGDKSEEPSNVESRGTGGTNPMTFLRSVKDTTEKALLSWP

A short description of data set [3]: Cytotoxicity against mouse P815B cells at 20 uM by MTT assay. Type of data set: cell-based. Summed up:
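MTT viability on the cells left in wells after the 20 μM overnight IDO assay in HBSS at 37 °C. Culture medium (Iscove, 10% FCS, amino acids) and MTT were added for 3–4 h at 37 °C. Formazan was dissolved in SDS/DMF overnight at 37 °C and read at 570/650 nm.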
In general terms: Tetrazolium assays rely on reduction of a dye to a coloured formazan, in cell work by metabolically active cells.

Data set [4] concerns the target T1, Indoleamine 2,3-dioxygenase 1. As to the kind of experiment: Inhibition of IDO.
Target sequence in this assay (P14902 whole entry): as the sequence (P14902 whole entry) above
The target is the same in data set [5]. The data set can be described thus: Inhibition of human IDO activity at 100 uM by spectrophotometry. Summed up: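 Recombinant N-His-tagged human IDO (Ala2–Gly403), expressed in E. coli BL21 AI and Ni-IMAC purified, 0.375 μg per well. Reaction in 50 mM phosphate pH 6.5 with 5 μM methylene blue, 40 mM ascorbate and 100 μM L-Trp, 60 min at room temperature. Stopped with 1 mM H2O2; change in OD320 read against a pre-enzyme baseline.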
Target sequence in this assay (P14902 whole entry, looked up): as the sequence (P14902 whole entry) above

Consider 31 compounds from ChEMBL document CHEMBL1667850, “Indol-2-yl ethanones as novel indoleamine 2,3-dioxygenase (IDO) inhibitors” (Bioorg Med Chem, 2011).

Active and inactive are the calls of the source. No cut-off for these calls is given here.

With `O=C(Cc1cccnc1)c1cc2cc(O)ccc2[nH]1`, the IC50 in data set [1] (read-out: IC50) was determined as 37 µM. For the same compound, the inhibition result in data set [2] was “inactive”.

As to `O=C(Cc1cccnc1)c1cc2cc(OC(F)(F)F)ccc2[nH]1`, the IC50 in data set [1] (read-out: IC50) worked out at 13.1 µM. The inhibition in data set [2] was found to be 12%.

As to `COc1ccc2[nH]c(C(=O)Cc3cccnc3)cc2c1O`, in data set [1] (read-out: IC50), the IC50 came out at 63 µM. Moreover, the inhibition in data set [2] stood at 11%.

Take `Cn1c(C(=O)Cc2cccnc2)cc2ccccc21`: in data set [1] (read-out: IC50), the IC50 came out at 34 µM. Moreover, the inhibition entry in data set [2] was “inactive”.

Consider `COc1cccc2cc(C(=O)Cc3cccnc3)[nH]c12`, for which the IC50 in data set [1] (read-out: IC50) is 82 µM. The inhibition in data set [2] came to 6%.

`O=C(Nc1cccnc1)c1cc2ccccc2[nH]1`: the IC50 in data set [1] (read-out: IC50) was found to be 94 µM. Also, in data set [2], the inhibition result is “inactive”.

Turning to `O=C(Cc1cnccn1)c1cc2ccccc2[nH]1`, in data set [1] (read-out: IC50), the IC50 stood at 26.2 µM. Moreover, the inhibition result in data set [2] is “inactive”.

Regarding `COc1ccc2[nH]c(C(=O)Cc3cccnc3)cc2c1OCc1ccccc1`, in data set [1], the IC50 result was “Not Active”. Further, in data set [2], the inhibition result is “inactive”.

On to `O=C(Cc1cccnc1)c1cc2c(F)cccc2[nH]1`, for which the IC50 in data set [1] (read-out: IC50) came to 153 µM. Also, in data set [2], the inhibition turned out to be 12%.

`O=C(Cc1cccnc1)c1cc2ccccc2[nH]1`: in data set [1] (read-out: IC50), the IC50 turned out to be 65 µM. Moreover, the inhibition in data set [2] turned out to be 13%.

In the case of `O=C(Cc1cccnc1)c1cc2cc(Br)ccc2[nH]1`, the IC50 in data set [1] (read-out: IC50) came to 18 µM. The inhibition result in data set [2] is “inactive”.

On to `COc1ccc2[nH]c(C(=O)Cc3cccnc3)cc2c1`, for which, in data set [1] (read-out: IC50), the IC50 amounted to 49 µM.

Turning to `O=C(Cc1cccnc1)c1cc2cc(-c3ccccc3)ccc2[nH]1`, the IC50 in data set [1] (read-out: IC50) was 96 µM. Also, the inhibition entry in data set [2] was “inactive”.

`O=C(Cc1cccnc1)c1cc2c(Cl)cc(Cl)cc2[nH]1`: the IC50 in data set [1] (read-out: IC50) came to 139 µM. The inhibition entry in data set [2] was “inactive”.

On to `O=C(Cc1ccccc1)c1cc2ccccc2[nH]1`, for which, in data set [1] (read-out: IC50), the IC50 is 29 µM. Also, the inhibition result in data set [2] is “inactive”.

Regarding `c1cncc(CCc2cc3ccccc3[nH]2)c1`, the IC50 result in data set [1] is “Not Active”. In data set [2], the inhibition result was “inactive”.

Regarding `O=C(Cc1cccnc1)c1[nH]c2ccccc2c1Br`, the IC50 result in data set [1] was “Not Active”. The inhibition entry in data set [2] was “inactive”.

Consider `O=C(Cc1ccccn1)c1cc2ccccc2[nH]1`, for which the IC50 in data set [1] (read-out: IC50) came to 37 µM. Moreover, the inhibition in data set [2] stood at 10%.

For `O=C(Cc1cccnc1)c1cc2cc(F)ccc2[nH]1`, the IC50 in data set [1] (read-out: IC50) was determined as 36 µM. The inhibition in data set [2] was 24%.

On to `O=C(Cc1cccnc1)c1cc2cc(Cl)ccc2[nH]1`, for which the IC50 in data set [1] (read-out: IC50) stood at 24.6 µM. Moreover, in data set [2], the inhibition came out at 24%.

On to `O=C(Cc1cccnc1)c1cc2cc([N+](=O)[O-])ccc2[nH]1`, for which the IC50 entry in data set [1] is “Not Active”. The inhibition entry in data set [2] was “inactive”.

Turning to `O=C(Cc1cccnc1)c1cc2c(O)cccc2[nH]1`, the IC50 in data set [1] (read-out: IC50) is 83 µM. Besides, the inhibition entry in data set [2] was “inactive”.

In the case of `OC(Cc1cccnc1)c1cc2ccccc2[nH]1` (stereo not given), the concentration for half-maximal inhibition (IC50) result in data set [1] is on record as “Not Active”. Also, the inhibition entry in data set [2] is “inactive”.

As for `COc1cc(OC)c2cc(C(=O)Cc3cccnc3)[nH]c2c1`, the Activity entry in data set [3] is reported as “Toxic”. The half-maximal inhibitory concentration (IC50) in data set [1] (read-out: IC50) worked out at 45 µM.

Regarding `COc1cccc2[nH]c(C(=O)Cc3cccnc3)cc12`, the IC50 in data set [1] (read-out: IC50) came to 58 µM. Besides, the inhibition entry in data set [2] is “inactive”.

`c1ccc2c(c1)[nH]c1cnccc12` [NORHARMANE] displayed a Ki in data set [4] of 120 µM.

Turning to `O=C(Cc1cccnc1)c1cc2ccc(F)cc2[nH]1`, in data set [1] (read-out: IC50), the IC50 was 43 µM. Besides, in data set [2], the inhibition result is “inactive”.

Take `CC(C(=O)c1cc2ccccc2[nH]1)c1cccnc1` (stereo not given): the IC50 in data set [1] (read-out: IC50) came out at 141 µM. For the same compound, the inhibition result in data set [2] is “inactive”.

As for `O/N=C(/Cc1cccnc1)c1cc2ccccc2[nH]1`, the inhibition in data set [5] worked out at 19.4%; in data set [2], 25%.

On to `Cc1ccc2[nH]c(C(=O)Cc3cccnc3)cc2c1`, for which the IC50 in data set [1] (read-out: IC50) came out at 87 µM. Besides, the inhibition in data set [2] was determined as 21%.

With `O=C(Cc1ccncc1)c1cc2ccccc2[nH]1`, the IC50 entry in data set [1] is reported as “Not Active”. In addition, the inhibition entry in data set [2] was “inactive”.

As usually defined, the IC50 is the midpoint of a concentration-inhibition curve. The inhibition is the change of the read-out against control, counted positive when it falls. One may read the Ki as a measure of affinity in units of concentration, obtained from inhibition or displacement. The low end stands for tighter binding, the high end for weaker binding.
